Assay results taken from ChEMBL document CHEMBL3112409, “A novel class of ion displacement ligands as antagonists of the αIIbβ3 receptor that limit conformational reorganization of the receptor” (Bioorg Med Chem Lett, 2014).
Active and inactive are the calls of the source. The rule behind the calls is not given here. Positions of bridges follow the written chain, without caps; N, C: chain ends. Non-standard residues stand in square brackets, D forms with d. Residues, ends and D or L forms follow the SMILES beside them. hArg = N=C(N)NCCCC[C@H](N)C(=O)O; Mpa = O=C(O)CCS

Assays:
[1] = Antiplatelet activity in platelet (unknown origin) assessed as inhibition of platelet aggregation; format: functional, cell-based
[2] = biological target: T1, Integrin alpha-IIb/beta-3 (Homo sapiens) (UniProt P05106+P08514); assay: Inhibition of […] receptor (unknown origin) assessed as inhibition of platelet adhesion at 100 uM
[3] = Fraction unbound in plasma (unknown origin); format: ADME, cell-free
Liver microsome [4] = assay: Intrinsic clearance in human liver microsomes; format: ADME
Procedure, shortened: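 Liver microsomal stability run in parallel for mouse, rat and human microsomes. Intrinsic clearance reported in μL/min/mg protein, with microsomal half-life in min.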

[5] = Kinetic solubility of the compound at pH 8.5 by CLND method; format: physicochemical; conditions: buffer
[6] = Kinetic solubility of the compound at pH 6.6 by CLND method; format: physicochemical; conditions: buffer
[7] = Thermodynamic solubility of the compound at pH 7.4 by CLND method; format: physicochemical; conditions: buffer
Procedure, shortened: (§1)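 Triplicate solubility measurements in aqueous buffer at the pH named in each line. Quantified by chemiluminescent nitrogen detection (CLND) and reported in μg/mL. An LC method was also run alongside.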

[8] = Fraction unbound in whole blood (unknown origin); format: ADME, tissue-based
[9] = Thermodynamic solubility of the compound at pH 8.5 by CLND method; format: physicochemical; conditions: buffer; procedure, shortened: as §1
[10] = Kinetic solubility of the compound at pH 7.4 by CLND method; format: physicochemical; conditions: buffer
[11] = biological target: Integrin alpha-V/beta-3 (Homo sapiens) (UniProt P05106+P06756); assay: Antagonist activity at alphaVbeta3 receptor (unknown origin); format: protein-complex assay
[12] = Thermodynamic solubility of the compound at pH 12 by CLND method; format: physicochemical; conditions: buffer; procedure, shortened: as §1
[13] = Metabolic stability in mouse hepatocytes assessed as compound remaining after 120 mins; format: ADME, cell-based, Hepatocyte; conditions: read-out: Stability
[14] = Thermodynamic solubility of the compound at pH 6.6 by CLND method; format: physicochemical; conditions: buffer; procedure, shortened: as §1
[15] = Kinetic solubility of the compound at pH 12 by CLND method; format: physicochemical; conditions: buffer
[16] = biological target: T1, Integrin alpha-IIb/beta-3 (Homo sapiens); assay: Inhibition of […] receptor (unknown origin) assessed as inhibition of platelet adhesion at 1 uM
[17] = Metabolic stability in mouse plasma after 120 mins; format: ADME, cell-free; conditions: read-out: Stability
Procedure, shortened: (§2)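 Stability in mouse plasma run in triplicate; percent remaining read at 15, 60 and 120 min.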

hERG (KCNH2) = hERG (KCNH2) (Homo sapiens, UniProt Q12809); assay: Inhibition of human ERG channel at 25 uM
Chain of hERG (KCNH2) (Q12809 whole entry): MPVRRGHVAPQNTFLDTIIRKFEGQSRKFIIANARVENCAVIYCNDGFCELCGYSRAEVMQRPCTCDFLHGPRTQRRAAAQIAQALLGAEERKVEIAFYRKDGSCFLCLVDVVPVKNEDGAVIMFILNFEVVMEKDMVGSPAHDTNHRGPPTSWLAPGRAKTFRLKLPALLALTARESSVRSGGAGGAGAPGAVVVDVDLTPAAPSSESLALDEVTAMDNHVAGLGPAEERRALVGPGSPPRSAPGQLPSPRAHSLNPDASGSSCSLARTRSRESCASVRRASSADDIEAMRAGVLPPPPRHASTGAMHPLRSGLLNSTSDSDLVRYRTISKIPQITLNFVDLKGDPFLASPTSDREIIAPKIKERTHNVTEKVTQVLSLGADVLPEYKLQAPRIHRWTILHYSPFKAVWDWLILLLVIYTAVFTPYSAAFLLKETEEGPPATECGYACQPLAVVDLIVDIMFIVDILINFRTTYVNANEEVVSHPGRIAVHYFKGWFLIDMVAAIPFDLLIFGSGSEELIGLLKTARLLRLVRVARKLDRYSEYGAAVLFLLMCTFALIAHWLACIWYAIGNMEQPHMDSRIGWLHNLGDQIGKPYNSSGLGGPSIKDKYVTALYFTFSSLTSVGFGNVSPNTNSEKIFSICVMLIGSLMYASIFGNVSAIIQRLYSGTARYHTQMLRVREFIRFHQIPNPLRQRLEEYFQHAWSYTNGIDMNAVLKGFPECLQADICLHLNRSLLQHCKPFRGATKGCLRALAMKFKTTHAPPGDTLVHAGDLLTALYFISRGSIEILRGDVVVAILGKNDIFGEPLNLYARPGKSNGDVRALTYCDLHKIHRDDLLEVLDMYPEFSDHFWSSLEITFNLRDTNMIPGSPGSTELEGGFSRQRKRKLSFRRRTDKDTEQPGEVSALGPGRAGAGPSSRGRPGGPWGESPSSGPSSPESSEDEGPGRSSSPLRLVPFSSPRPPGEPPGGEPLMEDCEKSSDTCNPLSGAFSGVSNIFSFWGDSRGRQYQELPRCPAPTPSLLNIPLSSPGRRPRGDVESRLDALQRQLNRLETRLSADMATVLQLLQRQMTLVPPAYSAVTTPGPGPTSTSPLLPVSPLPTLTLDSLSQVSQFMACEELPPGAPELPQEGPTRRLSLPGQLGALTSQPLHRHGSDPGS

[18] = Metabolic stability in mouse plasma after 60 mins; format: ADME, cell-free; conditions: read-out: Stability; procedure, shortened: as §2
[19] = Metabolic stability in mouse plasma after 15 mins; format: ADME, cell-free; conditions: read-out: Stability; procedure, shortened: as §2
[20] = biological target: T1, Integrin alpha-IIb/beta-3 (Homo sapiens); conditions: 10 uM
[21] = biological target: T1, Integrin alpha-IIb/beta-3 (Homo sapiens); assay: Inhibition of […] receptor (unknown origin) assessed as inhibition of platelet adhesion at 50 uM
Liver microsome [22] = assay: Intrinsic clearance in rat liver microsomes; format: ADME
[23] = Intrinsic clearance in mouse liver microsomes; format: ADME, Microsome
[24] = Tmax in dog at 26.5 mg/kg, po; format: ADME, organism-based, Canis lupus familiaris; design: dose 26.5 mg/kg, route oral; conditions: in vivo
[25] = AUC (infinity) in dog at 53 mg/kg, po; format: ADME, organism-based, Canis lupus familiaris; design: time infinity, dose 53 mg/kg, route oral; conditions: plasma
[26] = Terminal elimination rate constant in dog at 26.5 mg/kg, iv; format: ADME, organism-based, Canis lupus familiaris; design: dose 26.5 mg/kg, route intravenous; conditions: in vivo
[27] = Cmax in dog at 26.5 mg/kg, iv; format: ADME, organism-based, Canis lupus familiaris; design: dose 26.5 mg/kg, route intravenous; conditions: in vivo
[28] = Terminal elimination rate constant in dog at 26.5 mg/kg, po; format: ADME, organism-based, Canis lupus familiaris; design: dose 26.5 mg/kg, route oral; conditions: in vivo
[29] = Clearance in dog at 53 mg/kg, po; format: ADME, organism-based, Canis lupus familiaris; design: dose 53 mg/kg, route oral; conditions: in vivo
[30] = Clearance in dog at 26.5 mg/kg, po; format: ADME, organism-based, Canis lupus familiaris; design: dose 26.5 mg/kg, route oral; conditions: in vivo
[31] = AUC (infinity) in dog at 26.5 mg/kg, po; format: ADME, organism-based, Canis lupus familiaris; design: time infinity, dose 26.5 mg/kg, route oral; conditions: plasma
[32] = Elimination half life in dog at 53 mg/kg, po; format: ADME, organism-based, Canis lupus familiaris; design: dose 53 mg/kg, route oral; conditions: in vivo, read-out: beta t1/2
[33] = Elimination half life in dog at 26.5 mg/kg, po; format: ADME, organism-based, Canis lupus familiaris; design: dose 26.5 mg/kg, route oral; conditions: in vivo, read-out: beta t1/2
[34] = Clearance in dog at 26.5 mg/kg, iv; format: ADME, organism-based, Canis lupus familiaris; design: dose 26.5 mg/kg, route intravenous; conditions: in vivo
[35] = Oral bioavailability in dog at 26.5 to 53 mg/kg; format: ADME, organism-based, Canis lupus familiaris; conditions: in vivo
[36] = Cmax in dog at 53 mg/kg, po; format: ADME, organism-based, Canis lupus familiaris; design: dose 53 mg/kg, route oral; conditions: in vivo
Canis familiaris [37] = assay: Volume of distribution in dog at 26.5 mg/kg, po; format: ADME, organism-based, Canis lupus familiaris; design: dose 26.5 mg/kg, route oral; conditions: in vivo
[38] = Cmax in dog at 26.5 mg/kg, po; format: ADME, organism-based, Canis lupus familiaris; design: dose 26.5 mg/kg, route oral; conditions: in vivo
[39] = AUC (infinity) in dog at 26.5 mg/kg, iv; format: ADME, organism-based, Canis lupus familiaris; design: time infinity, dose 26.5 mg/kg, route intravenous; conditions: plasma
[40] = Terminal elimination rate constant in dog at 53 mg/kg, po; format: ADME, organism-based, Canis lupus familiaris; design: dose 53 mg/kg, route oral; conditions: in vivo
Canis familiaris [41] = assay: Volume of distribution in dog at 53 mg/kg, po; format: ADME, organism-based, Canis lupus familiaris; design: dose 53 mg/kg, route oral; conditions: in vivo
[42] = Volume of distribution in dog at 26.5 mg/kg, iv; format: ADME, organism-based, Canis lupus familiaris; design: dose 26.5 mg/kg, route intravenous; conditions: in vivo
[43] = Tmax in dog at 53 mg/kg, po; format: ADME, organism-based, Canis lupus familiaris; design: dose 53 mg/kg, route oral; conditions: in vivo
[44] = Elimination half life in dog at 26.5 mg/kg, iv; format: ADME, organism-based, Canis lupus familiaris; design: dose 26.5 mg/kg, route intravenous; conditions: in vivo, read-out: beta t1/2
[45] = Tmax in dog at 26.5 mg/kg, iv; format: ADME, organism-based, Canis lupus familiaris; design: dose 26.5 mg/kg, route intravenous; conditions: in vivo

In the case of `CCc1nn2c(=O)cc(N3CCOCC3)nc2s1`, the IC50 [1] is reported as 49 µM and the inhibition [2] is reported as 20%.
`O=c1cc(N2CCNCC2)nc2sc(-c3ccccc3)nn12` gave an IC50 [1] of 3 µM and an inhibition [2] of 56%.
`C[C@H](N)C(=O)Nc1cccc(-c2nn3c(=O)cc(N4CCNCC4)nc3s2)c1` gave an IC50 [1] of 5.87 µM and an inhibition [2] of 66%.
In the case of `NCC(=O)Nc1cncc(-c2nn3c(=O)cc(N4CCNCC4)nc3s2)c1` [ZALUNFIBAN], the Fu [3] is reported as > 30%, the CLH (Liver microsome [4]) is reported as 23.2 µL/min/mg and the Kinetic_solubility [5] is reported as > 57.8 µg/mL. For the same compound, the Kinetic_solubility [6] was > 57.8 µg/mL, the Therm_solubility [7] was 239.5 µg/mL and the Fu [8] was > 85%. The Therm_solubility [9] was > 400 µg/mL, the IC50 [1] was 0.045 µM and the Kinetic_solubility [10] was > 57.8 µg/mL. For the same compound, the Activity [11] was “inactive”, the Therm_solubility [12] was > 400 µg/mL and the remaining at 2 h [13] was > 95%. For the same compound, the Therm_solubility [14] was 340.4 µg/mL, the Kinetic_solubility [15] was > 57.8 µg/mL and the inhibition [16] was 93%. The remaining at 2 h [17] was 91.7%, the inhibition at 25 µM (hERG (KCNH2)) was < 5% and the remaining at 1 h [18] was 99.5%. For the same compound, the remaining at 0.25 h [19] was 100%.
`CCCCS(=O)(=O)N[C@@H](Cc1ccc(OCCCCC2CCNCC2)cc1)C(=O)O` gave an inhibition [20] of 88%.
With `O=C(O)CNc1cccc(-c2nn3c(=O)cc(N4CCNCC4)nc3s2)c1` the inhibition [21] was 78% and the IC50 [1] was 2 µM.
Work on `NCC(=O)Nc1cccc(-c2nn3c(=O)cc(N4CCNCC4)nc3s2)c1` yielded a Kinetic_solubility [5] of 36.1 µg/mL, a Kinetic_solubility [6] of 35.8 µg/mL and a Therm_solubility [7] of 28 µg/mL. It also gave a Therm_solubility [9] of 46.2 µg/mL, a CLH (Liver microsome [22]) of 2.83 µL/min/mg and a Kinetic_solubility [10] of 34.6 µg/mL. For the same compound, the CLH [23] was 0.684 µL/min/mg, the Therm_solubility [12] was > 400 µg/mL and the Therm_solubility [14] was 41.8 µg/mL. The Kinetic_solubility [15] was 43.4 µg/mL, the inhibition [16] was 83% and the remaining at 2 h [17] was 84.5%. The inhibition at 25 µM (hERG (KCNH2)) was < 5%, the remaining at 1 h [18] was 93.3% and the remaining at 0.25 h [19] was 97.5%.
Compound `NCC(=O)Nc1cc(-c2nn3c(=O)cc(N4CCNCC4)nc3s2)ccn1` has an IC50 [1] of 0.033 µM and an inhibition [16] of 98%.
For `CCc1nn2c(=O)cc(N3CCNCC3)nc2s1`, the Tmax [24] was 0.555 h, the AUC(0-inf) [25] was 47200 ng·h/mL and the k el [26] was 0.000113 s⁻¹. It also gave a Cmax [27] of 28800 ng/mL, a k el [28] of 8e-05 s⁻¹ and an IC50 [1] of 4 µM. The CL/F [29] was 18.7 mL/min/kg, the CL/F [30] was 16.8 mL/min/kg and the AUC(0-inf) [31] was 27200 ng·h/mL. For the same compound, the half-life [32] was 1.82 h, the half-life [33] was 2.45 h and the clearance [34] was 15.9 mL/min/kg. The bioavailability [35] was 92%, the Cmax [36] was 11900 ng/mL and the Vd (Canis familiaris [37]) was 3.4669 L/kg. For the same compound, the Cmax [38] was 7800 ng/mL, the AUC(0-inf) [39] was 28000 ng·h/mL and the k el [40] was 0.000107 s⁻¹. The Vd (Canis familiaris [41]) was 2.9476 L/kg, the Vd [42] was 2.37 L/kg and the Tmax [43] was 0.5 h. For the same compound, the half-life [44] was 1.7 h and the Tmax [45] was 0.175 h.
For `CCc1nn2c(=O)cc(N3CCN(C)CC3)nc2s1`, the IC50 [1] was > 100 µM and the inhibition [2] was 35%.
For `CCc1nn2c(=O)cc(N3CCCCC3)nc2s1`, the IC50 [1] was > 100 µM and the inhibition [2] was 23%.
Work on `N=C(N)NCCCC[C@@H]1NC(=O)CCSSC[C@@H](C(N)=O)NC(=O)[C@@H]2CCCN2C(=O)[C@H](Cc2c[nH]c3ccccc23)NC(=O)[C@H](CC(=O)O)NC(=O)CNC1=O` [EPTIFIBATIDE] ([Mpa][hArg]GDWPC-NH2; disulfide 1-7) yielded an IC50 [1] of 0.012 µM.
For `CC(C)(C)c1nn2c(=O)cc(N3CCNCC3)nc2s1`, the inhibition [21] was 35% and the IC50 [1] was 4 µM.
For `NCC(=O)Nc1cc(O)cc(-c2nn3c(=O)cc(N4CCNCC4)nc3s2)c1`, the IC50 [1] was 0.1 µM and the inhibition [16] was 69%.
With `CCc1nn2c(=O)c(F)c(N3CCNCC3)nc2s1` the IC50 [1] was 8.3 µM and the inhibition [2] was 41%.
Compound `O=C(O)c1cccc(-c2nn3c(=O)cc(N4CCNCC4)nc3s2)c1` has an inhibition [21] of 37% and an IC50 [1] of 80 µM.
Work on `NCC(=O)Nc1cc(CO)cc(-c2nn3c(=O)cc(N4CCNCC4)nc3s2)c1` yielded an IC50 [1] of 0.075 µM and an inhibition [16] of 89%.
In the case of `O=C(O)c1ccc(-c2nn3c(=O)cc(N4CCNCC4)nc3s2)cc1`, the inhibition [21] is reported as 49% and the IC50 [1] is reported as 6.5 µM.
